Columns and labels:
MT4 = assay: Antiproliferative activity against human MT4 cells assessed as reduction of growth by MTT assay; assay type: functional, cell-based
Procedure, shortened: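 MT-4 lymphoblastoid T cells (ATCC) in RPMI 1640 with 10% FCS, penicillin/streptomycin, checked for mycoplasma. 1 × 10⁴ mock-infected cells per well with serial dilutions from a 100 mM DMSO stock. Incubated 4 days at 37 °C, viable cells counted by MTT. IC50 versus untreated controls by linear regression. Mean of three separate experiments.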

HL-60(TB) = assay: Growth inhibition of human HL-60(TB) cells after 48 hrs by sulforhodamine B assay; assay type: functional; conditions: HL-60, 48 h
Procedure, shortened: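 NCI 60-cell-line screen protocol: cells exposed to compound at five 10-fold dilutions from 10^-4 to 10^-8 M for the last 48 h of a 72 h incubation. Sulforhodamine B protein assay estimated viability/growth. GI50 (50% growth inhibition) derived; where not reached or exceeded, reported as greater or less than the highest or lowest concentration tested.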

MOLT-4 = assay: Growth inhibition of human MOLT4 cells after 48 hrs by sulforhodamine B assay; assay type: functional; conditions: MOLT-4, 48 h
Procedure, shortened: (§1)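 NCI screen panel. Five 10-fold concentrations from 10^-4 to 10^-8 M. Exposure for the last 48 h of a 72 h incubation. Growth estimated by sulforhodamine B protein assay. GI50 is the concentration giving 50% growth inhibition. Where that level was not reached or was exceeded, the value is given as above or below the highest or lowest concentration tested.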

EKVX = assay: Growth inhibition of human EKVX cells after 48 hrs by sulforhodamine B assay; assay type: functional; procedure, shortened: as §1
HOP-62 = assay: Growth inhibition of human HOP62 cells after 48 hrs by sulforhodamine B assay; assay type: functional; conditions: HOP-62, 48 h; procedure, shortened: as §1
HOP-92 = assay: Growth inhibition of human HOP92 cells after 48 hrs by sulforhodamine B assay; assay type: functional; conditions: HOP-92, 48 h; procedure, shortened: as §1
NCI-H226 = assay: Growth inhibition of human NCI-H226 cells after 48 hrs by sulforhodamine B assay; assay type: functional; conditions: NCI-H226, 48 h; procedure, shortened: as §1
NCI-H322M = assay: Growth inhibition of human NCI-H322M cells after 48 hrs by sulforhodamine B assay; assay type: functional; procedure, shortened: as §1
NCI-H460 = assay: Growth inhibition of human NCI-H460 cells after 48 hrs by sulforhodamine B assay; assay type: functional; conditions: NCI-H460, 48 h; procedure, shortened: as §1
NCI-H522 = assay: Growth inhibition of human NCI-H522 cells after 48 hrs by sulforhodamine B assay; assay type: functional; conditions: NCI-H522, 48 h; procedure, shortened: as §1
HCT-116 = assay: Growth inhibition of human HCT116 cells after 48 hrs by sulforhodamine B assay; assay type: functional; conditions: HCT-116, 48 h; procedure, shortened: as §1
KM12 = assay: Growth inhibition of human KM12 cells after 48 hrs by sulforhodamine B assay; assay type: functional; conditions: KM12, 48 h; procedure, shortened: as §1
SF-268 = assay: Growth inhibition of human SF268 cells after 48 hrs by sulforhodamine B assay; assay type: functional; conditions: SF-268, 48 h; procedure, shortened: as §1
SNB-75 = assay: Growth inhibition of human SNB75 cells after 48 hrs by sulforhodamine B assay; assay type: functional; conditions: SNB-75, 48 h
Procedure, shortened: (§2)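 NCI in vitro panel screen. Compounds tested at five 10-fold dilutions, 10^-4 to 10^-8 M. Cells in 96-well plates were exposed for the last 48 h of a 72 h incubation. Viability/growth was read by sulforhodamine B protein assay. GI50 is the concentration giving 50% growth inhibition. Values beyond the tested range are reported as greater or less than the maximum or minimum concentration.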

U-251 = assay: Growth inhibition of human U251 cells after 48 hrs by sulforhodamine B assay; assay type: functional; conditions: U-251, 48 h; procedure, shortened: as §2
LOX IMVI = assay: Growth inhibition of human LOXIMVI cells after 48 hrs by sulforhodamine B assay; assay type: functional; procedure, shortened: as §1
Malme-3M = assay: Growth inhibition of human MALME-3M cells after 48 hrs by sulforhodamine B assay; assay type: functional; procedure, shortened: as §1
M14 = assay: Growth inhibition of human M14 cells after 48 hrs by sulforhodamine B assay; assay type: functional; conditions: M14, 48 h; procedure, shortened: as §1
SK-MEL-28 = assay: Growth inhibition of human SK-MEL-28 cells after 48 hrs by sulforhodamine B assay; assay type: functional; conditions: SK-MEL-28, 48 h; procedure, shortened: as §1
UACC-257 = assay: Growth inhibition of human UACC257 cells after 48 hrs by sulforhodamine B assay; assay type: functional; conditions: UACC-257, 48 h; procedure, shortened: as §2
UACC-62 = assay: Growth inhibition of human UACC62 cells after 48 hrs by sulforhodamine B assay; assay type: functional; conditions: UACC-62, 48 h; procedure, shortened: as §2
IGROV-1 = assay: Growth inhibition of human IGROV1 cells after 48 hrs by sulforhodamine B assay; assay type: functional; conditions: IGROV-1, 48 h; procedure, shortened: as §1
OVCAR-3 = assay: Growth inhibition of human OVCAR-3 cells after 48 hrs by sulforhodamine B assay; assay type: functional; conditions: OVCAR-3, 48 h; procedure, shortened: as §1
OVCAR-8 = assay: Growth inhibition of human OVCAR8 cells after 48 hrs by sulforhodamine B assay; assay type: functional; conditions: OVCAR-8, 48 h; procedure, shortened: as §1
SK-OV-3 = assay: Growth inhibition of human SKOV3 cells after 48 hrs by sulforhodamine B assay; assay type: functional; conditions: SK-OV-3, 48 h; procedure, shortened: as §1
786-0 = assay: Growth inhibition of human 786-0 cells after 48 hrs by sulforhodamine B assay; assay type: functional; conditions: 786-0, 48 h; procedure, shortened: as §1
A498 = assay: Growth inhibition of human A498 cells after 48 hrs by sulforhodamine B assay; assay type: functional; conditions: A498, 48 h; procedure, shortened: as §1
ACHN = assay: Growth inhibition of human ACHN cells after 48 hrs by sulforhodamine B assay; assay type: functional; procedure, shortened: as §1
CAKI-1 = assay: Growth inhibition of human Caki1 cells after 48 hrs by sulforhodamine B assay; assay type: functional; conditions: CAKI-1, 48 h; procedure, shortened: as §1
SN12C = assay: Growth inhibition of human SN12C cells after 48 hrs by sulforhodamine B assay; assay type: functional; procedure, shortened: as §2
TK-10 = assay: Growth inhibition of human TK10 cells after 48 hrs by sulforhodamine B assay; assay type: functional; conditions: TK-10, 48 h; procedure, shortened: as §2
PC-3 = assay: Growth inhibition of human PC3 cells after 48 hrs by sulforhodamine B assay; assay type: functional; conditions: PC-3, 48 h; procedure, shortened: as §1
DU-145 = assay: Growth inhibition of human DU145 cells after 48 hrs by sulforhodamine B assay; assay type: functional; conditions: DU-145, 48 h; procedure, shortened: as §1
MCF7 = assay: Growth inhibition of human MCF7 cells after 48 hrs by sulforhodamine B assay; assay type: functional; conditions: MCF7, 48 h; procedure, shortened: as §1
MDA-MB-231 = assay: Growth inhibition of human MDA-MB-231 cells after 48 hrs by sulforhodamine B assay; assay type: functional; conditions: MDA-MB-231, 48 h; procedure, shortened: as §1
[1] = Growth inhibition of human Hs 578T cells after 48 hrs by sulforhodamine B assay; assay type: functional; procedure, shortened: as §1
MDA-MB-435 = assay: Growth inhibition of human MDA-MB-435 cells after 48 hrs by sulforhodamine B assay; assay type: functional; conditions: MDA-MB-435, 48 h; procedure, shortened: as §1
MDA-N = assay: Growth inhibition of human MDA-N cells after 48 hrs by sulforhodamine B assay; assay type: functional
Procedure, shortened: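 NCI screen panel. Five 10-fold concentrations from 10^-4 to 10^-8 M. Exposure for the last 48 h of a 72 h incubation. Growth estimated by sulforhodamine B protein assay. Where that level was not reached or was exceeded, the value is given as above or below the highest or lowest concentration tested.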

BT-549 = assay: Growth inhibition of human BT549 cells after 48 hrs by sulforhodamine B assay; assay type: functional; conditions: BT-549, 48 h; procedure, shortened: as §1

Row | SMILES | IC50 (MT4) | GI50 (HL-60(TB)) | GI50 (MOLT-4) | GI50 (EKVX) | GI50 (HOP-62) | GI50 (HOP-92) | GI50 (NCI-H226) | GI50 (NCI-H322M) | GI50 (NCI-H460) | GI50 (NCI-H522) | GI50 (HCT-116) | GI50 (KM12) | GI50 (SF-268) | GI50 (SNB-75) | GI50 (U-251) | GI50 (LOX IMVI) | GI50 (Malme-3M) | GI50 (M14) | GI50 (SK-MEL-28) | GI50 (UACC-257) | other results
1 | O=C(c1ccc(Cl)cc1Cl)N1CCN(C(=O)c2ccc(Cl)cc2Cl)C1=S | 39 µM | 16.6 µM | 20.5 µM | 20.5 µM | 23.1 µM | 7.8 µM | 40.9 µM | 18.1 µM | 35.4 µM | 18.2 µM | 23.5 µM | 15.3 µM | 24.5 µM | 22.3 µM | 17.8 µM | 17.1 µM | 25.4 µM | 16.3 µM | 18.4 µM | 28.2 µM | GI50 (UACC-62): 17.3 µM; GI50 (IGROV-1): 21 µM; GI50 (OVCAR-3): 19.7 µM; GI50 (OVCAR-8): 22.1 µM; GI50 (SK-OV-3): 22.8 µM; GI50 (786-0): 18.6 µM; GI50 (A498): 16.1 µM; GI50 (ACHN): 21.3 µM; GI50 (CAKI-1): 22.1 µM; GI50 (SN12C): 18.1 µM; GI50 (TK-10): 36.3 µM; GI50 (PC-3): 22.7 µM; GI50 (DU-145): 30.6 µM; GI50 (MCF7): 18.3 µM; GI50 (MDA-MB-231): 19.1 µM; GI50 [1]: 41 µM; GI50 (MDA-MB-435): 16.4 µM; GI50 (MDA-N): 20 µM; GI50 (BT-549): 21.1 µM
2 | O=CN1CCN(C(=O)c2ccco2)C1=S | 9 µM | 2.8 µM | 4.6 µM | 13.7 µM | 12 µM | 11.5 µM | 28.5 µM | 18.5 µM | 7.3 µM | 4 µM | 10.2 µM | 5.3 µM | 3.9 µM | 8.6 µM | 14.1 µM | 3.4 µM | 8.3 µM | 10.7 µM | 26.2 µM | 11.7 µM | GI50 (UACC-62): 5 µM; GI50 (IGROV-1): 7.5 µM; GI50 (OVCAR-3): 4.2 µM; GI50 (OVCAR-8): 16.8 µM; GI50 (SK-OV-3): 26.6 µM; GI50 (786-0): 3.3 µM; GI50 (A498): 16.5 µM; GI50 (ACHN): 6.5 µM; GI50 (CAKI-1): 5.1 µM; GI50 (SN12C): 5.3 µM; GI50 (TK-10): 14.3 µM; GI50 (PC-3): 5 µM; GI50 (DU-145): 2.5 µM; GI50 (MCF7): 2.7 µM; GI50 (MDA-MB-231): 15.9 µM; GI50 [1]: 11 µM; GI50 (MDA-MB-435): 6.4 µM; GI50 (MDA-N): 9.1 µM; GI50 (BT-549): 2.3 µM
3 | O=C(c1cc(Cl)cc(Cl)c1)N1CCN(C(=O)c2cc(Cl)cc(Cl)c2)C1=S | 13 µM | 3.3 µM | 3.4 µM | 17.6 µM | 14.3 µM | 3.2 µM | 23.7 µM | 16.8 µM | 20.8 µM | 3.7 µM | 16.9 µM | 10.1 µM | 14.1 µM | 14.1 µM | 12.9 µM | 3 µM | 9.8 µM | 11.9 µM | 12.2 µM | 15.5 µM | GI50 (UACC-62): 15.6 µM; GI50 (IGROV-1): 15.3 µM; GI50 (OVCAR-3): 10.2 µM; GI50 (OVCAR-8): 15.3 µM; GI50 (SK-OV-3): 15.3 µM; GI50 (786-0): 2.9 µM; GI50 (A498): 15.5 µM; GI50 (ACHN): 17.4 µM; GI50 (CAKI-1): 9.7 µM; GI50 (SN12C): 9 µM; GI50 (TK-10): 10.7 µM; GI50 (PC-3): 16.9 µM; GI50 (DU-145): 10.5 µM; GI50 (MCF7): 3.1 µM; GI50 (MDA-MB-231): 16.2 µM; GI50 [1]: 21.4 µM; GI50 (MDA-MB-435): 9 µM; GI50 (MDA-N): 13 µM; GI50 (BT-549): 22.4 µM
